According to PMC8851455 (ACS Omega, 2022):

Columns and labels:
chicken embryo = assay: Chicken embryonic assay; type: in vivo; details: for malformation rate / mortality rate / number of dead chicken embryo / number of malformation chicken embryo / weights: embryo / weights: heart / weights: liver: egg injection, day 18
[1] = test system: S. typhimurium tester strains (TA98, TA100, and TA102); assay: Ames test, overall over three strains; type: cell-based, Salmonella typhimurium; details: 5 × 10^–5 to 50 pmol/plate, with or without S9
zebrafish embryos = details: at 1–50 μM; cited from earlier work
chicken fetal liver = assay: TBARs level; type: in vivo
ERβ = details: cited from earlier work
S. typhimurium TA98 = assay: Ames test, strain TA98; type: cell-based, Salmonella typhimurium
MCF-7 cells = assay: MCF-7 cell proliferation assay; type: cell-based, human
How it was run: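 MCF-7 cells exposed to test compound or E2 at six concentrations from 10–12 to 10–7 M in EA-free medium. Proliferation read as MTT product absorbance at 570 nm. Three independent trials, each in triplicate. % RME2 = 100 × (OD test − OD VC)/(max OD E2 − OD VC). EC50 from curve fitting. EEF = EC50 of E2/EC50 of sample. One-way ANOVA with Dunnett's test versus E2 at each concentration.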

S. typhimurium TA100 = assay: Ames test, strain TA100; type: cell-based, Salmonella typhimurium
Swiss mice = details: 100 and 200 mg/kg; cited from earlier work
[2] = higher dose (0.5 mM: 450–500 μg/kg; E2 0.1 mM: 91 μg/kg)
[3] = lower dose (0.05 mM: 45–50 μg/kg; E2 0.01 mM: 9.1 μg/kg)
[4] = TA100 +S9, 5 × 10^–2 pmol/plate
[5] = TA100 +S9, 5 × 10^–3 pmol/plate
[6] = TA100 +S9, 5 × 10^–4 pmol/plate
[7] = TA100 +S9, 5 × 10^–5 pmol/plate
[8] = TA100 -S9, 5 × 10^–2 pmol/plate
[9] = TA100 -S9, 5 × 10^–3 pmol/plate
[10] = TA100 -S9, 5 × 10^–4 pmol/plate
[11] = TA100 -S9, 5 × 10^–5 pmol/plate

With `O=c1cc(-c2ccc(O)cc2)oc2cc(O)cc(O)c12` [apigenin] the malformation rate (chicken embryo; [2]) was 0.0%, the mortality rate (chicken embryo; [2]) was 10.0% and the “number of dead chicken embryo” value (chicken embryo; [2]) was 1. The “number of malformation chicken embryo” value (chicken embryo; [2]) was 0, the “weights: embryo” value (chicken embryo; [2]) was 21.49 ± 1.44 g and the “weights: heart” value (chicken embryo; [2]) was 0.17 ± 0.02 g. The “weights: liver” value (chicken embryo; [2]) was 0.41 ± 0.02 g, the “fetal liver weight, lower compared with the VC” value (chicken embryo; higher-dose treatment) was about 20% and the malformation rate (chicken embryo; [3]) was 11.11%. For the same compound, the mortality rate (chicken embryo; [3]) was 10.0%, the “number of dead chicken embryo” value (chicken embryo; [3]) was 1 and the “number of malformation chicken embryo” value (chicken embryo; [3]) was 1. The “weights: embryo” value (chicken embryo; [3]) was 24.29 ± 0.03 g, the “weights: heart” value (chicken embryo; [3]) was 0.18 ± 0.02 g and the “weights: liver” value (chicken embryo; [3]) was 0.44 ± 0.02 g. The “Ames test outcome (signs of mutagenicity)” value [1] was “signs of mutagenicity”, the “developmental toxicity in zebrafish model” value (zebrafish embryos) was “showing developmental toxicity” and the TBARs value (chicken fetal liver; higher dose (0.5 mM: 450–500 μg/kg)) was 112.31 nmol/g. For the same compound, the TBARs value (chicken fetal liver; lower dose (0.05 mM: 45–50 μg/kg)) was 103.73 nmol/g, the “binding affinity for ERβ” value (ERβ) was 6% and the MI (S. typhimurium TA98; TA98 +S9, 0.5 pmol/plate) was 1.1. The “number of revertants/plate (M ± SD)” value (S. typhimurium TA98; TA98 +S9, 0.5 pmol/plate) was 85 ± 6 revertants/plate, the MI (S. typhimurium TA98; TA98 +S9, 5 pmol/plate) was 1.1 and the “number of revertants/plate (M ± SD)” value (S. typhimurium TA98; TA98 +S9, 5 pmol/plate) was 80 ± 10 revertants/plate. For the same compound, the MI (S. typhimurium TA98; TA98 +S9, 50 pmol/plate) was 1.0, the “number of revertants/plate (M ± SD)” value (S. typhimurium TA98; TA98 +S9, 50 pmol/plate) was 75 ± 20 revertants/plate and the MI (S. typhimurium TA98; TA98 +S9, 5 × 10^–2 pmol/plate) was 1.2. For the same compound, the “number of revertants/plate (M ± SD)” value (S. typhimurium TA98; TA98 +S9, 5 × 10^–2 pmol/plate) was 87 ± 6 revertants/plate, the MI (S. typhimurium TA98; TA98 +S9, 5 × 10^–3 pmol/plate) was 1.1 and the “number of revertants/plate (M ± SD)” value (S. typhimurium TA98; TA98 +S9, 5 × 10^–3 pmol/plate) was 80 ± 18 revertants/plate. For the same compound, the MI (S. typhimurium TA98; TA98 +S9, 5 × 10^–4 pmol/plate) was 1.1, the “number of revertants/plate (M ± SD)” value (S. typhimurium TA98; TA98 +S9, 5 × 10^–4 pmol/plate) was 83 ± 9 revertants/plate and the MI (S. typhimurium TA98; TA98 +S9, 5 × 10^–5 pmol/plate) was 0.9. For the same compound, the “number of revertants/plate (M ± SD)” value (S. typhimurium TA98; TA98 +S9, 5 × 10^–5 pmol/plate) was 68 ± 2 revertants/plate, the MI (S. typhimurium TA98; TA98 -S9, 0.5 pmol/plate) was 0.9 and the “number of revertants/plate (M ± SD)” value (S. typhimurium TA98; TA98 -S9, 0.5 pmol/plate) was 9 ± 1 revertants/plate. For the same compound, the MI (S. typhimurium TA98; TA98 -S9, 5 pmol/plate) was 1.3, the “number of revertants/plate (M ± SD)” value (S. typhimurium TA98; TA98 -S9, 5 pmol/plate) was 13 ± 1 revertants/plate and the MI (S. typhimurium TA98; TA98 -S9, 50 pmol/plate) was 1.1. The “number of revertants/plate (M ± SD)” value (S. typhimurium TA98; TA98 -S9, 50 pmol/plate) was 11 ± 4 revertants/plate, the MI (S. typhimurium TA98; TA98 -S9, 5 × 10^–2 pmol/plate) was 1.0 and the “number of revertants/plate (M ± SD)” value (S. typhimurium TA98; TA98 -S9, 5 × 10^–2 pmol/plate) was 10 ± 4 revertants/plate. The MI (S. typhimurium TA98; TA98 -S9, 5 × 10^–3 pmol/plate) was 1.0, the “number of revertants/plate (M ± SD)” value (S. typhimurium TA98; TA98 -S9, 5 × 10^–3 pmol/plate) was 10 ± 3 revertants/plate and the MI (S. typhimurium TA98; TA98 -S9, 5 × 10^–4 pmol/plate) was 0.7. The “number of revertants/plate (M ± SD)” value (S. typhimurium TA98; TA98 -S9, 5 × 10^–4 pmol/plate) was 7 ± 3 revertants/plate, the MI (S. typhimurium TA98; TA98 -S9, 5 × 10^–5 pmol/plate) was 1.0 and the “number of revertants/plate (M ± SD)” value (S. typhimurium TA98; TA98 -S9, 5 × 10^–5 pmol/plate) was 10 ± 3 revertants/plate. For the same compound, the “EEF (estradiol equivalent factor)” value (MCF-7 cells; EC50 of E2 divided by that of the test compound) was 0.16, the EC50 (MCF-7 cells; Homo sapiens, MCF7) was 0.062 nM and the “max % RME2” value (MCF-7 cells; highest % RME2 (relative maximum % E2) in test range 10^–12–10^–7 M) was 27%. The MI (S. typhimurium TA100; TA100 +S9, 0.5 pmol/plate) was 1.4, the “number of revertants/plate (M ± SD)” value (S. typhimurium TA100; TA100 +S9, 0.5 pmol/plate) was 415 ± 4 revertants/plate and the MI (S. typhimurium TA100; TA100 +S9, 5 pmol/plate) was 1.3. The “number of revertants/plate (M ± SD)” value (S. typhimurium TA100; TA100 +S9, 5 pmol/plate) was 390 ± 4 revertants/plate, the MI (S. typhimurium TA100; TA100 +S9, 50 pmol/plate) was 1.3 and the “number of revertants/plate (M ± SD)” value (S. typhimurium TA100; TA100 +S9, 50 pmol/plate) was 400 ± 2 revertants/plate. The MI (S. typhimurium TA100; [4]) was 1.2, the “number of revertants/plate (M ± SD)” value (S. typhimurium TA100; [4]) was 377 ± 15 revertants/plate and the MI (S. typhimurium TA100; [5]) was 1.1. For the same compound, the “number of revertants/plate (M ± SD)” value (S. typhimurium TA100; [5]) was 349 ± 10 revertants/plate, the MI (S. typhimurium TA100; [6]) was 1.1 and the “number of revertants/plate (M ± SD)” value (S. typhimurium TA100; [6]) was 342 ± 14 revertants/plate. For the same compound, the MI (S. typhimurium TA100; [7]) was 1.2, the “number of revertants/plate (M ± SD)” value (S. typhimurium TA100; [7]) was 358 ± 6 revertants/plate and the MI (S. typhimurium TA100; TA100 -S9, 0.5 pmol/plate) was 1.0. For the same compound, the “number of revertants/plate (M ± SD)” value (S. typhimurium TA100; TA100 -S9, 0.5 pmol/plate) was 94 ± 4 revertants/plate, the MI (S. typhimurium TA100; TA100 -S9, 5 pmol/plate) was 1.0 and the “number of revertants/plate (M ± SD)” value (S. typhimurium TA100; TA100 -S9, 5 pmol/plate) was 96 ± 4 revertants/plate. The MI (S. typhimurium TA100; TA100 -S9, 50 pmol/plate) was 1.0, the “number of revertants/plate (M ± SD)” value (S. typhimurium TA100; TA100 -S9, 50 pmol/plate) was 96 ± 8 revertants/plate and the MI (S. typhimurium TA100; [8]) was 0.9. For the same compound, the “number of revertants/plate (M ± SD)” value (S. typhimurium TA100; [8]) was 85 ± 6 revertants/plate, the MI (S. typhimurium TA100; [9]) was 0.8 and the “number of revertants/plate (M ± SD)” value (S. typhimurium TA100; [9]) was 75 ± 13 revertants/plate. The MI (S. typhimurium TA100; [10]) was 0.9, the “number of revertants/plate (M ± SD)” value (S. typhimurium TA100; [10]) was 83 ± 6 revertants/plate and the MI (S. typhimurium TA100; [11]) was 0.9. For the same compound, the “number of revertants/plate (M ± SD)” value (S. typhimurium TA100; [11]) was 87 ± 6 revertants/plate and the hepatotoxicity (Swiss mice) was “led to hepatotoxicity”.
